Source: PubChem BioAssay
FID counter: compounds displacing fluorescent DNA intercalator, primary screen, artefact control for HCV NS3 helicase inhibitor project, biochemical, FID fluorescence; 0.17% of 290,000 active; DNA fluorescent intercalator displacement; inhibition, % at 7.9 µM; in the data active = inhibition above about 37%;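 note: 0% = vehicle and 100% = reference compound; higher means more ethidium bromide displaced from hairpin DNA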
HSP90 refold inh: HSP90 inhibitors, primary screen, cell lysate, luminescence. Rabbit reticulocyte lysate, luciferase refolding luminescence, 3 h. inhibition, % at 5.6 µM. 0.91% of 290,000 active. AID 1789, 2009;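 active = inhibition above the screen-wide mean plus 3 SD, computed separately per campaign, cut at about 16% in these data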;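 note: 0% = DMSO wells and 100% = 60 µM geldanamycin wells; inhibitors lower the luminescence because luciferase stays unfolded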
HSF1 inhib: HSF1 inhibitors in luciferase reporter cells, primary screen, cell-based, NIH3T3, luminescence | NIH3T3-HGL HSE-luciferase, MG132-induced, luminescence 8 h; hits give low values | activity change, negative = inhibition, % at 7.5 µM (by protocol) | 0.77% of 300,000 active | AID 2098, 2009;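 active = more than half of replicate wells show activity change below -50%, luminescence cut by over half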;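 note: luciferase reports HSF-1 transcriptional activity via heat shock element; 0% = median of DMSO wells and -100% = zero luminescence signal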
HCV NS3 hel inh: inhibitors of HCV NS3 helicase, primary screen, biochemical, Cy5 molecular beacon fluorescence; Hepatitis C virus NS3 helicase; NS3 helicase DNA unwinding; inhibition, % at 10.9 µM; 0.56% of 290,000 active; AID 1800, 2009;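 active = inhibition above the mean of all tested compounds plus 3 SD, set per campaign, cut at about 35% in these data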;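 note: 0% = DMSO wells and 100% = thioflavine S control wells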
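test system = hepatitis C virus NS3 helicase domain fragment enzyme | reagent = annealed dual-labelled DNA beacon duplex, ATP-started | times = 1 h at 25 °C | detection = Cy5 fluorescence, 0 and 60 min reads | read-out basis = percent inhibition from t60/t0 fluorescence ratio | control set = DMSO and thioflavine S | replication = one well per compound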
HSF1 activator: HSF-1 activators, primary screen, NIH3T3-HGL cells, MG132 stress, luminescence, single point; NIH3T3-HGL HSF-1 luciferase reporter, 8 h; 100% = twice DMSO control signal; activation, % at 9 µM; 1.7% of 300,000 active;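 active = mean replicate activation of at least 50% with a set share of replicates each reaching 50%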;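 note: 0% = median of the neutral control wells and 100% = twice that signal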
HCV core dimer: inhibitors of HCV core protein dimerization, primary screen, biochemical, TR-FRET, high-throughput | 0.33% of 300,000 active | TR-FRET GST/Flag-core106 dimerization, 1536-well | inhibition, % at 5 µM;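 active = inhibition above the mean of all tested compounds plus 3 SD, set per screening campaign, cut at about 45% in these data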
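Assay system: Tagged HCV core106 pair (GST and Flag) | Buffer or medium: KF-containing HEPES buffer, pH 7.45, DTT, CHAPS, BSA | Also added: Eu donor and XL665 acceptor anti-tag antibodies | Dosing: One concentration, 5 µM, in 0.5% DMSO | Timing: 4 h at 22.5 °C | Technique: TR-FRET 671 and 617 nm emission | Repeats: Singlicate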
The depositor's hits bear a star. An excerpt weighted towards active compounds, which were near 3.9% of everything screened.

What do the screens show for `O=C1c2ccccc2CN1c1ccccc1`?
FID counter: -2; HSP90 refold inh: 0; HSF1 inhib: 13; HCV NS3 hel inh: -8; HSF1 activator: 19; HCV core dimer: 5

Results for Cn1cc([N+](=O)[O-])c(C(=O)Nc2ccc(Br)cn2)n1 ?
FID counter: 5; HSP90 refold inh: 0; HSF1 inhib: 60; HCV NS3 hel inh: 3; HSF1 activator: 53*; HCV core dimer: 2

What do the screens show for `CS(=O)(=O)N(CC(=O)NCC1CCCO1)c1cc(Cl)ccc1Cl` (centres undefined)?
FID counter: -7; HSP90 refold inh: 4; HSF1 inhib: 18; HCV NS3 hel inh: 1; HSF1 activator: 54*; HCV core dimer: -1

Results for C#CCOCCOCCOCCNc1nc(N2CCN(C(=O)[C@H](CCCCN)n3cc([C@@H](N)CC(C)C)nn3)CC2)nc(N2CCN(C(=O)[C@H](Cc3ccc(O)cc3)n3cc([C@@H](N)CC(C)C)nn3)CC2)n1 ?
FID counter: 44*; HSP90 refold inh: 0; HSF1 inhib: -5; HCV NS3 hel inh: -70; HSF1 activator: 1; HCV core dimer: -19

Results for CSCCC(=O)N1CCN(CC(=O)N2CCCC2)CC1 ?
FID counter: -5; HSP90 refold inh: 1; HSF1 inhib: 1; HCV NS3 hel inh: 6; HSF1 activator: 8; HCV core dimer: 4

What do the screens show for `Cn1cc(/C=N/NC(=O)c2ccccc2O)c2ccccc21`?
FID counter: -3; HSP90 refold inh: 0; HSF1 inhib: -10; HCV NS3 hel inh: -6; HSF1 activator: 4; HCV core dimer: 7

Results for Cc1noc(/C=C/N(C)C)c1S(=O)(=O)N1CCN(c2ccc(F)cc2)CC1 ?
FID counter: -22; HSP90 refold inh: -3; HSF1 inhib: -62*; HCV NS3 hel inh: -2; HSF1 activator: -69; HCV core dimer: 9

Results for COC(=O)c1sccc1NC(=S)N1CCC(C(N)=O)CC1 ?
FID counter: -1; HSP90 refold inh: 0; HCV NS3 hel inh: 4; HCV core dimer: -1

Results for O=S(=O)(c1cccs1)N1CCCc2ccccc21 ?
FID counter: -9; HSP90 refold inh: -1; HSF1 inhib: -1; HCV NS3 hel inh: 1; HSF1 activator: -1; HCV core dimer: 7

What do the screens show for `O=[N+]([O-])c1ccc(Sc2ccccc2)nc1`?
FID counter: 1; HSP90 refold inh: 3; HSF1 inhib: 17; HCV NS3 hel inh: 3; HSF1 activator: 53*; HCV core dimer: -6

What do the screens show for `COc1ccc(Cl)cc1Nc1nc(N)c2ccccc2n1`?
FID counter: 37*; HSP90 refold inh: -4; HSF1 inhib: 18; HCV NS3 hel inh: -21; HSF1 activator: 19; HCV core dimer: 0

How did CCN(CC)c1ccc(C(=O)NNC(=O)c2cccn2C)cc1 do in these assays?
HSF1 inhib: 18; HSF1 activator: 55*; HCV core dimer: 6

How did COc1cc(/C=N/NC(=O)CC2(C)OCCCO2)ccc1OCc1ccc(Cl)cc1Cl do in these assays?
FID counter: -8; HSP90 refold inh: 1; HSF1 inhib: 40; HCV NS3 hel inh: -10; HSF1 activator: 68*; HCV core dimer: 9

What do the screens show for `CCOC(=O)C1Nc2ccc(C)cc2C2C=CCC12` (centres undefined)?
HSF1 inhib: 4; HSF1 activator: -12; HCV core dimer: 38

How did COc1cccc(/C=N/NC(=S)NC2CC3CC2C2C=CCC32)c1O (centres undefined) do in these assays?
FID counter: -4; HSP90 refold inh: -3; HSF1 inhib: 81; HCV NS3 hel inh: -5; HSF1 activator: 105*; HCV core dimer: 7

Results for Cc1nn2c(CN(C(=O)CN3CCOCC3)c3ccccc3)nnc2c2ccccc12 ?
FID counter: -21; HSP90 refold inh: 5; HSF1 inhib: -56*; HCV NS3 hel inh: 4; HSF1 activator: -63; HCV core dimer: -15

How did O=C1C=C(Nc2ccc(Cl)cc2)C(=O)N1c1ccc(Cl)cc1 do in these assays?
FID counter: -3; HSP90 refold inh: -5; HSF1 inhib: 13; HCV NS3 hel inh: 0; HSF1 activator: 19; HCV core dimer: 11

Results for Cc1ccc(Cn2c(SCC(=O)Nc3cc(C)on3)nc3ccccc3c2=O)cc1 ?
FID counter: 2; HSP90 refold inh: 2; HSF1 inhib: 2; HCV NS3 hel inh: 12; HSF1 activator: 0; HCV core dimer: 62*

What do the screens show for `CC(NC(=O)Cn1cnc([N+](=O)[O-])n1)c1ccccc1` (centres undefined)?
FID counter: 0; HSP90 refold inh: 16*; HSF1 inhib: -10; HCV NS3 hel inh: -3; HSF1 activator: 2; HCV core dimer: -5

What do the screens show for `CCN(C(=S)Nc1cc(S(=O)(=O)N2CCOCC2)ccc1Cl)c1cccc2ccccc12`?
FID counter: 1; HSP90 refold inh: -5; HSF1 inhib: 10; HCV NS3 hel inh: -5; HSF1 activator: 12; HCV core dimer: 3

What do the screens show for `Cc1ccc(C2CCN(C(=O)Nc3ccccc3)C2)cc1` (centres undefined)?
FID counter: -18; HSP90 refold inh: -2; HSF1 inhib: 24; HCV NS3 hel inh: 2; HSF1 activator: 45; HCV core dimer: 0

Results for O=C(c1ccccc1)c1coc2ccc(O)c(CN3CCOCC3)c12 ?
FID counter: 2; HSP90 refold inh: 1; HSF1 inhib: 10; HCV NS3 hel inh: 6; HSF1 activator: -2; HCV core dimer: -1

Results for COc1ccc(-n2c(SCc3ccc([N+](=O)[O-])cc3)nnc2-c2ccc(C)cc2)cc1 ?
FID counter: -12; HSP90 refold inh: 6; HSF1 inhib: 26; HCV NS3 hel inh: -20; HSF1 activator: 57*; HCV core dimer: 17

How did Cc1ccc(O)c(NC(=O)c2cc(-c3cccs3)on2)c1 do in these assays?
FID counter: -3; HSP90 refold inh: -2; HSF1 inhib: 66; HCV NS3 hel inh: 8; HSF1 activator: 75*; HCV core dimer: 17

How did O=C(c1cc([N+](=O)[O-])cc([N+](=O)[O-])c1)N1CCN(C(=O)c2ccco2)CC1 do in these assays?
FID counter: 1; HSP90 refold inh: 9; HSF1 inhib: 19; HCV NS3 hel inh: 3; HSF1 activator: 50; HCV core dimer: 2

What do the screens show for `O=C(O)c1cccc(Nc2nc(N3CCOCC3)nc(N3CCOCC3)n2)c1`?
FID counter: -8; HSP90 refold inh: 3; HSF1 inhib: -4; HCV NS3 hel inh: -12; HSF1 activator: -7; HCV core dimer: -2

What do the screens show for `CN1CCN(C(=O)/C(=C/c2cccnc2)NC(=O)c2cccc(Br)c2)CC1`?
FID counter: -1; HSP90 refold inh: 6; HSF1 inhib: 42; HCV NS3 hel inh: 15; HSF1 activator: 72*; HCV core dimer: -8
